In the EternaBench riboswitch data:

System: MS2 coat protein
Assay: apparent Kd, MS2 coat protein; higher = weaker binding; RNA-MaP array; FMN 200 µM where present
How it was run: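 Green signal from SNAP-549-labelled MS2 coat protein was normalised to red-channel RNA signal and to the median Fmax of control clusters. The protein was titrated from 0.7 or 1.5 nM, doubling to 3 µM, without and then with constant ligand, over designs transcribed by stalled E. coli RNA polymerase on Illumina sequencing-chip clusters, in 100 mM Tris-HCl pH 7.5, 80 mM KCl, 4 mM MgCl2, BSA, DTT, yeast tRNA and Tween-20. The apparent Kd is the median of filtered per-cluster binding-curve fits.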

[1] = designed as: OFF switch for flavin mononucleotide, no ligand
[2] = ligand present: flavin mononucleotide, designed as: OFF switch for flavin mononucleotide
[3] = designed as: ON switch for flavin mononucleotide, no ligand
[4] = ligand present: flavin mononucleotide, designed as: ON switch for flavin mononucleotide

| Sequence | apparent Kd [1] [nM] | apparent Kd [2] [nM] | apparent Kd [3] [nM] | apparent Kd [4] [nM] |
| --- | --- | --- | --- | --- |
| AUAAUUUUAUUUUUCCCAAGAAUCAGAAGGCGUUACAUGAGGAUCACCCAUGUUUUGUAUAGUAACGAGGAUAUGAUAUGGUUA | 15.2 | 14.7 | – | – |
| AUACAACAUGAGGAUCACCCAUGUGAGGAUAUGCGAUACAUCAUCAUCAUCAUCAAUCGCAGAAGGCACAACAU | 50.2 | 55 | – | – |
| AUACACUUAGUGAGGAUAUCGUUUUCUUUACGGAUCGAGAAGGCACAUGAGGAUCACCCAUGUUUGACGUGAAU | 21.4 | 68.9 | – | – |
| AUACAUGAGGAUCACCCAUGUAAUUAAUUAACUAGUAAGAUCUAGGAUAUCAGCUCGUUUAGAGCUGAGAAGGAGAUCACAUGU | – | – | 36.8 | 15.6 |
| AUACAUGAGGAUCACCCAUGUUACUGGGUCUUAAUAGAUCGUAGAAGGAUGUUAUUAUAAAUUUCAUAGGAUAUACUAUUUUGU | 61.1 | 38.6 | – | – |
| AUACAUGAGGAUCACCCAUGUUACUGGGUCUUUUUAGAACGUAGAAGGAUGUUUUUAUAAAUAACAUAGGAUAUACAAUAUUGU | 59.6 | 49.9 | – | – |
| AUACUCAUGUAAGGAUAUGCAGCCGUUUCGGCUGCAGAAGGUACUAUAAUACAUGAGGAUCACCCAUGUCCCUCGCAUUGCGAG | – | – | 657 | 85.9 |
| AUAGAAGACUAGAAGGAGGUUUAAUAAUAUUGUCGAGGUAUUGUUGAAUUUAGGAUAUGGGACAUGAGGAUCACCCAUGUUUUG | – | – | 24 | 16.2 |
| AUAGAAGUCUAGAAGGACCUAGCUGUAUACCAUCAGGUAUAUACGCUAGGUAGGAUAUGGGACAUGAGGAUCACCCAUGUGUUG | – | – | 48 | 22.6 |
| AUAGGUCAAGGAUAUACAUGAGGAUCACCCAUGUAAAUAACUCCAUCCAACUCCACAAGUAGAAGGUGAAAUAA | 17 | 16.5 | – | – |
| AUAUAUAGUGUGAGGAUAUGCUGGUCCUUGGAUCAGCAGAAGGCACAUGAGGAUCACCCAUGUAGUUUAUUUUU | 24.5 | 102 | – | – |
| AUAUAUAUAUCAGGAUAUGGACAGGCCUGUCCGUAUUGAGACAGUAACAUGAGGAUCACCCAUGUCCAGAAGGGAUAUAUAUAU | 51.5 | 59.2 | – | – |
| AUAUAUCAUACAGGAUAUACAUGAGGAUCACCCAUGUGUUCUCCAUAAUUGACACCAAUUAUGCUGUAGAAGGGUAUGAUAUAU | 22.3 | 151 | – | – |
| AUAUCCUAGAUAGGAUAUACUGAGGUUGAAUGGGUAGAAGGAUCGUUAGGGUGGACUACAUGAGGAUCACCCAUGUUGUUUAUU | – | – | 213 | 208 |
| AUAUCUUGUCAAGGAUAUGUUGUAUUGAUCUGAAAACAUGAGGAUCACCCAUGUAUACGGUGGGAACAGAAGGUGAAUGUAGAA | 532 | 674 | – | – |
| AUAUGAUUAAGAGGAUAUAUACAACAUGAGGAUCACCCAUGUACCCAUGUAGUAGAAGGUUUGUUUUUAUAUAAUAAUAUAAUU | – | – | 74.8 | 52.1 |
| AUAUGUAACUAGGAUAUCAGCAUACUUCAAUGUUGAGAAGGAGUUACAUGAGGAUCACCCAUGUAUCCAACAUG | 40.5 | 28.6 | – | – |
| AUAUUCAGAGGAUAUGCGCAUAGAUAAGACUUUUUUUCUUAACAUGAGGAUCACCCAUGUAGAAGGCUGUAAUA | 20.1 | 17.5 | – | – |
| AUAUUGUGAGGAUAUGAACUAAGUAUCGAAAGAUACUAAGUUCAGAAGGCACAUGAGGAUCACCCAUGUUUCUC | 76.7 | 729 | – | – |
| AUCAGCCCGUCAGGAUAUACGUCACUGCGUCAGCAGUGUGGUAAGAUCACAUGAGGAUCACCCAUGUAGAAGGGACGAGCUGAU | 14.2 | 261 | – | – |
| AUCAGCUCGACAGGAUAUACGUCACUGCGUCAGCAGUGUGGUAAGAUCACAUGAGGAUCACCCAUGUAGAAGGGACGAGCUGAU | 12.1 | 56.2 | – | – |
| AUCAGCUCGUCAGGAUAUACGUAACUGCGUCAGCAGUGUGGUAAGAUCACAUGAGGAUCACCCAUGUAGAAGGGACGAGCUGAU | – | 529 | – | – |
| AUCAGCUCGUCAGGAUAUACGUCACUGCGUCAACAGUGUGGUAAGAUCACAUGAGGAUCACCCAUGUAGAAGGGACGAGCUGAU | 14.6 | 266 | – | – |
| AUCAGCUCGUCAGGAUAUACGUCACUGCGUCAGCAGUGUGGUAAGACCACAUGAGGAUCACCCAUGUAGAAGGGACGAGCUGAU | 7.94 | 24.5 | – | – |
| AUCAGCUCGUCAGGAUAUACGUCACUGCGUCAGCAGUGUGGUAAGAUCACAUGAGGAUCACCCAUGUAGAAGGGACGAGCUGAU | 39.7 | 696 | – | – |
| AUCAGCUCGUCAGGAUAUACGUCACUGCGUCAGCAGUGUGGUAAGAUCACAUGAGGAUCACCCAUGUAGAAGGGACGAGCUUAU | 13.8 | 260 | – | – |
| AUCAGCUCGUCAGGAUAUACGUCACUGCGUCAGCAGUGUGGUACGAUCACAUGAGGAUCACCCAUGUAGAAGGGACGAGCUGAU | 12.7 | 215 | – | – |
| AUCAGCUCGUCAGGAUAUACGUCACUGCGUCAGCAUUGUGGUAAGAUCACAUGAGGAUCACCCAUGUAGAAGGGACGAGCUGAU | 19.5 | 190 | – | – |

| Sequence | apparent Kd [1] [nM] | apparent Kd [2] [nM] | apparent Kd [3] [nM] | apparent Kd [4] [nM] |
| --- | --- | --- | --- | --- |
| AUCAGCUCGUCAGGAUAUACGUCACUGCUUCGGCAGUGUGGUAAGAUUACAUGAGGAUCACCCAUGUAGAAGGGACGAGCUGAU | 6 | 8.61 | – | – |
| AUCAGCUCGUCAGGAUAUACGUCGCUGCGUCAGCAGUGUGGUAAGAUCACAUGAGGAUCACCCAUGUAGAAGGGACGAGCUGAU | 19.3 | 374 | – | – |
| AUCAGCUCGUCAGGAUAUAGGUCACUGCGUCAGCAGUGUGGUAAGAUCACAUGAGGAUCACCCAUGUAGAAGGGACGAGCUGAU | 17.3 | 59.5 | – | – |
| AUCAGCUCGUGAGGAUAUACAUGAUAGAUCGAUUAAUUAAUUAAUUUAACAUGAGGAUCACCCAUGUAGAAGGUACGAGCUGAU | 52.3 | 50.5 | – | – |
| AUCAUGAGAGGAUAUACAUGAGGAUCACCCAUGUUCUUAUCUCGUCGUGCUCCAUUACGUAGAAGGCUCAUUUA | 16 | 49.2 | – | – |
| AUCAUGUAAGGAUAUCUUACAUGUGACUUCGGUCACUGUCAAGAGAAGGUACAUGAGGAUCACCCAUGUAUGAC | 14.7 | 19 | – | – |
| AUCAUUCGUGUAGGAUAUGCGUCAGAAACUGAUGCAGAAGGACAUGAGGAUCACCCAUGUCUUUCUCGAGCUGUAGCUCGAGGA | 21.3 | 145 | – | – |
| AUCCGACAUGAGGAUCACCCAUGUCAGGAUAUGGACUGACAUCGAAAGGAUGGAAGAACCAGAAGGGACUGGGC | 28.2 | 48.5 | – | – |
| AUCCGGCGUGUAGGAUAUGGAAAAGAAAAGGAUCCAGAAGGACAUGAGGAUCACCCAUGUACAUGUAAACAGUCAUCACCGGAA | 36.2 | 58.9 | – | – |
| AUCCUACAUGAGGAUCACCCAUGUGAGGCCUCAAUAGGAUAUGCGUGUGCCUUGGCGCAUGCAGAAGGAUUGAAGC | – | – | 363 | 52.5 |
| AUCUUGAGAGGAUAUACAUGAGGAUCACCCAUGUUGCUAACACCAUGAGCUCAUUUACGUAGAAGGCUCAUCCG | 17.7 | 17.2 | – | – |
| AUCUUGAGAGGAUAUACAUGAGGAUCACCCAUGUUGCUAACACCAUGAGCUCAUUUACGUAGAAGGCUCAUUUG | 18 | 18.6 | – | – |
| AUCUUGAGAGGAUAUACAUGAGGAUCACCCAUGUUGCUAACACCAUGCGCUCAUUUACGUAGAAGGCUCAUCCG | 21.1 | 40.4 | – | – |
| AUCUUGCGAGGAUAUACUUACUUUUUUUUAUUUGGUUGCGAACAUGAGGAUCACCCAUGUAGAAGGUGCAUAAC | 26 | 24.1 | – | – |
| AUGAAGAAUUAAGGAUAUUGAUUACAUAUGUUUAACAUGAGGAUCACCCAUGUGGGUUGCGGUAUCGAGAAGGUAAAUUAAAAG | – | – | 198 | 178 |
| AUGACGGCAGGAUAUACAUGAGGAUCACCCAUGUAAAUUUUUCGUUUACCUUGACCGUGUAGAAGGGCCCAACC | 14.5 | 16.1 | – | – |
| AUGAGGUCAGGAUAUGCAUGGCGGGACUUGCGUCGUGGCGUGGAGAAGGGACAUGAGGAUCACCCAUGUGGAGG | 108 | 88.3 | – | – |
| AUGCGGUCAGGAUAUGCAUGGCGGGACUUGCGUCGUGGCGUGGAGAAGGGACAUGAGGAUCACCCAUGUGGAGC | 53.5 | 50.4 | – | – |
| AUGCUAGUGUGAGGAUAUUAACAUGAGGAUCACCCAUGUUGGAAGUACAUGACAUGAGGUACAUUUAAGAAGGUACAUUAGCAU | 69 | 77.1 | – | – |
| AUGCUAUACGAAGGAUAUGGUUACAUGAGGAUCACCCAUGUUAUGAUUGGGUACAUGAAAAGGUUCCAGAAGGUCGUAUAGCUA | 1210 | 736 | – | – |
| AUGCUCAUAGGAUAUAGAUUGAUUCACAUGAGGAUCACCCAUGUAAACUCUACUUUUUAACUAGAAGGAUGUUUUU | 24.7 | 23.5 | – | – |
| AUGCUUCACACAGGAUAUACAUGAGGAUCACCCAUGUGUCCUAGGUAGCUGACACGAGCUACCCGGUAGAAGGGUGUGAAGCAU | 17 | 58.4 | – | – |
| AUGCUUUUUGUAGGAUAUACAUACGGUACGUAUGUAGAAGGACAUGAGGAUCACCCAUGUAAAUUAUUAUUAAAUAUCAUACUU | 12.7 | 12.2 | – | – |
| AUGGAUAUCACAGGAUAUGCCCGGGAUACCCGGGCAGAAGGGUGAUCCAUCCUAUGUAAAUACAUGAGGAUCACCCAUGUGUCC | – | – | 75 | 71.2 |
| AUGGUGACGUAGAAGGGUGACAUGAGGAUCACCCAUGUGCCGAUAUUUCUCGAGAUAUGUCGGCCACAGGAUAUACGUACCAUC | – | – | 39.3 | 83.3 |
| AUGGUGCAGGUACAGGAUAUGUUGCUCGUAACAUGAGGAUCACCCAUGUACCUAUGAGAUUAAAUGCAGAAGGGUGCACACCACG | – | – | 784 | 62.7 |
| AUGUACCGGUGAGGAUAUUUUUAAUAGAACUUUAUGAUAUACAUGAGGAUCACCCAUGUUACUUUAAAGAAGGCAUCGGAUUAA | 17.7 | 14.2 | – | – |
